In ChEMBL document CHEMBL2390926, “Identification of novel FLT3 kinase inhibitors” (Eur J Med Chem, 2013):
Calls of active or inactive are those of the source. The calls are words filed in the database; no cut-off is given here.

What was measured:
[1] = biological target: T1, Megakaryocyte-associated tyrosine-protein kinase (Homo sapiens) (UniProt P42679); test: Inhibition of MATK1 (unknown origin) transfected in mouse Ba/F3 cells at 5 uM after 24 hrs; type: cell-based; conditions: BaF3
T1 sequence (whole entry): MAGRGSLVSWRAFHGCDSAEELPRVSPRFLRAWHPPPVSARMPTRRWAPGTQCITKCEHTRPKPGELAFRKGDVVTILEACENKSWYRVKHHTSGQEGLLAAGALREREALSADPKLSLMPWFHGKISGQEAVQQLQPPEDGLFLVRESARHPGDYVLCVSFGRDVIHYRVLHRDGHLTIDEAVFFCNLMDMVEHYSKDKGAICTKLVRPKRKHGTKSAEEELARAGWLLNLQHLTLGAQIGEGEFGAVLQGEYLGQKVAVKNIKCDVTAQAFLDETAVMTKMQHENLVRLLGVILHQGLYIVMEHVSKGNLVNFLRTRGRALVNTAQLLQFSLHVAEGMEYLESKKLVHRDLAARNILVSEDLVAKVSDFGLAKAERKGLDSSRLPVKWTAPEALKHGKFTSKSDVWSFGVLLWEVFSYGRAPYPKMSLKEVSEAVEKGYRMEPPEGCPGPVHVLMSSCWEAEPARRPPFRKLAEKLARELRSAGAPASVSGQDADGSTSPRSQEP

[2] = biological target: T2, Ephrin type-A receptor 8 (Homo sapiens) (UniProt P29322); test: Inhibition of EPHA8 (unknown origin) transfected in mouse Ba/F3 cells at 5 uM after 24 hrs; type: cell-based; conditions: BaF3
T2 sequence (whole entry): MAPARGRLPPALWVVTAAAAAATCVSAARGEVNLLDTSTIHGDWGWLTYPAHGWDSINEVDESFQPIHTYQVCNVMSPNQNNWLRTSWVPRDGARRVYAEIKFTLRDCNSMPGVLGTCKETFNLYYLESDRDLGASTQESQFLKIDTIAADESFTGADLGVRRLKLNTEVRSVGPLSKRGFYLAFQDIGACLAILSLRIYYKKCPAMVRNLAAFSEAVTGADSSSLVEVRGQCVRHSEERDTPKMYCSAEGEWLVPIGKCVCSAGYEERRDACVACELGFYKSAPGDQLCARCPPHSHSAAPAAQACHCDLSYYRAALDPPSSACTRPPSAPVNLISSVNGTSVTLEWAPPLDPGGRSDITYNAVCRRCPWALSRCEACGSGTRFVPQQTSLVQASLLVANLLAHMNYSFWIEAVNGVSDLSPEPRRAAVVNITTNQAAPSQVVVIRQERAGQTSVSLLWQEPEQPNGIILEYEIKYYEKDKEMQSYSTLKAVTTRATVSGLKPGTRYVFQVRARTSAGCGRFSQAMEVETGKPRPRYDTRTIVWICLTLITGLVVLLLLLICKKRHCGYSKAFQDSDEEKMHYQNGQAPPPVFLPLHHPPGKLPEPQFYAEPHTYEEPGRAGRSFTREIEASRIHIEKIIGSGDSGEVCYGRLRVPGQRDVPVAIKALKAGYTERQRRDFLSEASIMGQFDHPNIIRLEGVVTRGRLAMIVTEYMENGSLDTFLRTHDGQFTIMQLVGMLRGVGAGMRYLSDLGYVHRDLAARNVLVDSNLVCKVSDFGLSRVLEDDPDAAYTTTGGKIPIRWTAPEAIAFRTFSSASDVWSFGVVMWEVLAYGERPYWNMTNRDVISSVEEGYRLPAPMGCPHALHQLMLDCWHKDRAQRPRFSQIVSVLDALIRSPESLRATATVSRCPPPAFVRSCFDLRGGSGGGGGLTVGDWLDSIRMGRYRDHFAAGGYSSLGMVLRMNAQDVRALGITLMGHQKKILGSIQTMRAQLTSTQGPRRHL
How it was run: (§1)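 Kinase specificity panel: each Ba/F3 line transformed with one of 24 tyrosine kinases depends on that kinase to grow. Cells were given compound at 1 or 5 µM for 24 h, with DMSO as comparator. Percentage growth was read by ATP-lite luminescence and reported as mean ± SEM.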

[3] = biological target: Leukocyte tyrosine kinase receptor (Homo sapiens) (UniProt P29376); test: Inhibition of LTK (unknown origin) transfected in mouse Ba/F3 cells at 5 uM after 24 hrs; type: cell-based; conditions: BaF3
[4] = biological target: Vascular endothelial growth factor receptor 3 (Homo sapiens) (UniProt P35916); test: Inhibition of FLT4 (unknown origin) transfected in mouse Ba/F3 cells at 5 uM after 24 hrs; type: cell-based; conditions: BaF3; how it was run: as §1
[5] = biological target: Tyrosine-protein kinase receptor UFO (Homo sapiens) (UniProt P30530); test: Inhibition of AXL (unknown origin) transfected in mouse Ba/F3 cells at 5 uM after 24 hrs; type: cell-based; conditions: BaF3; how it was run: as §1
[6] = biological target: Tyrosine-protein kinase ABL2 (Homo sapiens) (UniProt P42684); test: Inhibition of ABL2 (unknown origin) transfected in mouse Ba/F3 cells at 5 uM after 24 hrs; type: cell-based; conditions: BaF3; how it was run: as §1
[7] = biological target: Tyrosine-protein kinase ABL2 (Homo sapiens) (UniProt P42684); test: Inhibition of ABL2 (unknown origin) transfected in mouse Ba/F3 cells up to 1 uM; type: cell-based; conditions: BaF3
[8] = biological target: Proto-oncogene tyrosine-protein kinase ROS (Homo sapiens) (UniProt P08922); test: Inhibition of ROS1 (unknown origin) transfected in mouse Ba/F3 cells up to 1 uM; type: cell-based; conditions: BaF3
[9] = biological target: T2, Ephrin type-A receptor 8 (Homo sapiens); test: Inhibition of EPHA8 (unknown origin) transfected in mouse Ba/F3 cells up to 1 uM; type: cell-based; conditions: BaF3
[10] = biological target: Ephrin type-A receptor 5 (Homo sapiens) (UniProt P54756); test: Inhibition of EPHA5 (unknown origin) transfected in mouse Ba/F3 cells up to 1 uM; type: cell-based; conditions: BaF3
[11] = biological target: Proto-oncogene tyrosine-protein kinase Src (Homo sapiens) (UniProt P12931); test: Inhibition of SRC (unknown origin) transfected in mouse Ba/F3 cells up to 1 uM; type: cell-based; conditions: BaF3
How it was run: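 Ba/F3 cells transformed by ROS1 or SRC, dependent on that kinase. Parental Ba/F3 grown with mouse IL-3 served as control. Seeded at 100,000 cells/ml. Eight concentrations (50–6400 nM) run in triplicate with DMSO negative control for 24 h. Viable cells quantified by ATP-lite luminescence, mean ± SEM.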

[12] = system: KG-1; test: Cytotoxicity against human KG1 cells after 24 hrs by plate reader analysis; type: functional, cell-based; conditions: KG-1, 24 h
How it was run: (§2)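 Cells in RPMI 1640 with 10% FBS at 37 °C and 5% CO2 were seeded at 100,000 cells/ml. They were treated for 24 h at 8 concentrations (50–6400 nM), each in triplicate, with DMSO as negative control. Viable cells were measured by ATP-lite luminescence, and EC50 was taken from dose–response curves.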

[13] = system: MV4-11; test: Cytotoxicity against human MV4-11 cells after 24 hrs by plate reader analysis; type: functional, cell-based; conditions: MV4-11, 24 h; how it was run: as §2
[14] = system: EOL1; test: Cytotoxicity against human EOL-1 cells after 24 hrs by plate reader analysis; type: functional, cell-based; conditions: EOL1, 24 h; how it was run: as §2
[15] = biological target: Platelet-derived growth factor receptor alpha (Homo sapiens) (UniProt P16234); test: Inhibition of PDGFRalpha phosphorylation in human EOL-1 cells after 90 mins by Western blot analysis; type: cell-based; conditions: EOL1
How it was run: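 EOL-1 cells (FIP1L1-PDGFRA, RPMI/10% FBS) treated 90 min with increasing compound doses. Lysed in lysis buffer with 1 mM NaVO4 and protease inhibitors, reduced, and run on Bis-Tris 4–12% gels. Western blot for phospho-PDGFRα and phospho-STAT5, with total PDGFRα and STAT5 as loading controls.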

Chain of Tyrosine-protein kinase ABL2 (Homo sapiens) (P42684 whole entry): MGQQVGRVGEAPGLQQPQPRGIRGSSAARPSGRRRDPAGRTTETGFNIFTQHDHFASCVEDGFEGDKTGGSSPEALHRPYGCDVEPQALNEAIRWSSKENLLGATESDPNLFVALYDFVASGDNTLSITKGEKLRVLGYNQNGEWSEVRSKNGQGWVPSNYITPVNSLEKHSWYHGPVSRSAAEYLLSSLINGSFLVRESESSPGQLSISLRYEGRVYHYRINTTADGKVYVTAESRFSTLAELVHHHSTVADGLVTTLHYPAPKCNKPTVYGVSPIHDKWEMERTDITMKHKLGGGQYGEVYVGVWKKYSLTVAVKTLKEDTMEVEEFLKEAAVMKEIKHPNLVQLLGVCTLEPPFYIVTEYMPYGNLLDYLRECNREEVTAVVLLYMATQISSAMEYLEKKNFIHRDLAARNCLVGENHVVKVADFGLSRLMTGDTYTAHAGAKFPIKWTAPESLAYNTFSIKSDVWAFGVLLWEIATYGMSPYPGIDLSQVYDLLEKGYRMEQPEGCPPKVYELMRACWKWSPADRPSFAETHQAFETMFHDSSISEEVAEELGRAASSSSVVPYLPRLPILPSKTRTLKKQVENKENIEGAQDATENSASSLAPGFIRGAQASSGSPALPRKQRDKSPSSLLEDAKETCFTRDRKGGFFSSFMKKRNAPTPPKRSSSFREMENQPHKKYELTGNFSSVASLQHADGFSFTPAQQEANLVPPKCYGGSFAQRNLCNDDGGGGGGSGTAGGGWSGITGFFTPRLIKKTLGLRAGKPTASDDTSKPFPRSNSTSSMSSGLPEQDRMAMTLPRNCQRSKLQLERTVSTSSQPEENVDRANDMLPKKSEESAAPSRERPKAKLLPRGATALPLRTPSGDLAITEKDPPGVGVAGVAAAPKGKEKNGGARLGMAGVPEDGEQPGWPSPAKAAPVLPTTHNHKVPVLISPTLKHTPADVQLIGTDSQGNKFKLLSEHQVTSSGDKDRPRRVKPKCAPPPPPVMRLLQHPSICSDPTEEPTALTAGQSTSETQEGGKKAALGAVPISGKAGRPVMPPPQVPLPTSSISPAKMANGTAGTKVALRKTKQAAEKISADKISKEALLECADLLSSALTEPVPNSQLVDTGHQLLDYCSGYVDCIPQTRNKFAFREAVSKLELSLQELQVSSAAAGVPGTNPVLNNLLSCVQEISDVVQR
Chain of Leukocyte tyrosine kinase receptor (Homo sapiens) (P29376 whole entry): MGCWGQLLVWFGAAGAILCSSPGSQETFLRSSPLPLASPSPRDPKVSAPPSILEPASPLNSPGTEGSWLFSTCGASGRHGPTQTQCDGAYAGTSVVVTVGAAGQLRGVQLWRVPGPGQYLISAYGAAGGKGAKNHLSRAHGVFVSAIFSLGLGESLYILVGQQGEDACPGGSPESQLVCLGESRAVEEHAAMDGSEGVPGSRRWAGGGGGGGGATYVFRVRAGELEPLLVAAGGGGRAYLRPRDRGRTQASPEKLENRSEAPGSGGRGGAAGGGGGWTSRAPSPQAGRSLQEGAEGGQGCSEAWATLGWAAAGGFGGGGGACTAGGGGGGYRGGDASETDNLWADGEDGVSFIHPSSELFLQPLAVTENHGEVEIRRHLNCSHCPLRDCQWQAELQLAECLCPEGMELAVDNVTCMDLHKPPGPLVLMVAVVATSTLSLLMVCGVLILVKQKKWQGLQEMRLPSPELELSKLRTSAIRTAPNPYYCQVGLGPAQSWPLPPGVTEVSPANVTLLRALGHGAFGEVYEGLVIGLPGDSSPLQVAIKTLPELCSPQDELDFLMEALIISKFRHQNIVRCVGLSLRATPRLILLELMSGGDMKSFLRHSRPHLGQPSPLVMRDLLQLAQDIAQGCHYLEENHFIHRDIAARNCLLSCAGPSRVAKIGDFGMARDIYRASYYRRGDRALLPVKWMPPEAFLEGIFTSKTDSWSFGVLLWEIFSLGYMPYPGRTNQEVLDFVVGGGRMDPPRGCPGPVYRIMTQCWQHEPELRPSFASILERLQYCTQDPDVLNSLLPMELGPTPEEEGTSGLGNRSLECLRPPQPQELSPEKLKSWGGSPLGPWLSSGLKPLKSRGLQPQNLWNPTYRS
Chain of Tyrosine-protein kinase receptor UFO (Homo sapiens) (P30530 whole entry): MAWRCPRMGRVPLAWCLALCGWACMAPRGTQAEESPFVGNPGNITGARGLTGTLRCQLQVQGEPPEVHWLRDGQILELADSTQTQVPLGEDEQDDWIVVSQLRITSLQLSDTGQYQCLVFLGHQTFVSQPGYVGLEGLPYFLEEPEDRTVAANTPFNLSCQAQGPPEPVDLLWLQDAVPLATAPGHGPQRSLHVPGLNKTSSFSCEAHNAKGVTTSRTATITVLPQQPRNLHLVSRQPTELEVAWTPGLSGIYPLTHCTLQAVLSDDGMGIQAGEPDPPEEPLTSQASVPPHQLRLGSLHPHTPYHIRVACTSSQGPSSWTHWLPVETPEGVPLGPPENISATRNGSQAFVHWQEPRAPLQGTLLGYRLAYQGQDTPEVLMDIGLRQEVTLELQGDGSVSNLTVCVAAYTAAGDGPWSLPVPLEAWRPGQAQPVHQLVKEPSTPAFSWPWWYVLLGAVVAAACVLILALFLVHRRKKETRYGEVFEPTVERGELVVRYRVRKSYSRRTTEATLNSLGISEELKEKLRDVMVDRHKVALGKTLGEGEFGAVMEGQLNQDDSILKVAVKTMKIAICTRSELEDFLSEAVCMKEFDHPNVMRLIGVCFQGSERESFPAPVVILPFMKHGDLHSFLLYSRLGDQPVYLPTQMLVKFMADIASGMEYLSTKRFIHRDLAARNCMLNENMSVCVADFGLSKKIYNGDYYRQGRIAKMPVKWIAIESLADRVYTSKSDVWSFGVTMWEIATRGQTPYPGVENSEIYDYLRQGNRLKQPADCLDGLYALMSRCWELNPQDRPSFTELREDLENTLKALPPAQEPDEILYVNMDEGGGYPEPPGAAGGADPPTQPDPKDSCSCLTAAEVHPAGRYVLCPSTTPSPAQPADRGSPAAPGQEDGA
Chain of Vascular endothelial growth factor receptor 3 (Homo sapiens) (P35916 whole entry): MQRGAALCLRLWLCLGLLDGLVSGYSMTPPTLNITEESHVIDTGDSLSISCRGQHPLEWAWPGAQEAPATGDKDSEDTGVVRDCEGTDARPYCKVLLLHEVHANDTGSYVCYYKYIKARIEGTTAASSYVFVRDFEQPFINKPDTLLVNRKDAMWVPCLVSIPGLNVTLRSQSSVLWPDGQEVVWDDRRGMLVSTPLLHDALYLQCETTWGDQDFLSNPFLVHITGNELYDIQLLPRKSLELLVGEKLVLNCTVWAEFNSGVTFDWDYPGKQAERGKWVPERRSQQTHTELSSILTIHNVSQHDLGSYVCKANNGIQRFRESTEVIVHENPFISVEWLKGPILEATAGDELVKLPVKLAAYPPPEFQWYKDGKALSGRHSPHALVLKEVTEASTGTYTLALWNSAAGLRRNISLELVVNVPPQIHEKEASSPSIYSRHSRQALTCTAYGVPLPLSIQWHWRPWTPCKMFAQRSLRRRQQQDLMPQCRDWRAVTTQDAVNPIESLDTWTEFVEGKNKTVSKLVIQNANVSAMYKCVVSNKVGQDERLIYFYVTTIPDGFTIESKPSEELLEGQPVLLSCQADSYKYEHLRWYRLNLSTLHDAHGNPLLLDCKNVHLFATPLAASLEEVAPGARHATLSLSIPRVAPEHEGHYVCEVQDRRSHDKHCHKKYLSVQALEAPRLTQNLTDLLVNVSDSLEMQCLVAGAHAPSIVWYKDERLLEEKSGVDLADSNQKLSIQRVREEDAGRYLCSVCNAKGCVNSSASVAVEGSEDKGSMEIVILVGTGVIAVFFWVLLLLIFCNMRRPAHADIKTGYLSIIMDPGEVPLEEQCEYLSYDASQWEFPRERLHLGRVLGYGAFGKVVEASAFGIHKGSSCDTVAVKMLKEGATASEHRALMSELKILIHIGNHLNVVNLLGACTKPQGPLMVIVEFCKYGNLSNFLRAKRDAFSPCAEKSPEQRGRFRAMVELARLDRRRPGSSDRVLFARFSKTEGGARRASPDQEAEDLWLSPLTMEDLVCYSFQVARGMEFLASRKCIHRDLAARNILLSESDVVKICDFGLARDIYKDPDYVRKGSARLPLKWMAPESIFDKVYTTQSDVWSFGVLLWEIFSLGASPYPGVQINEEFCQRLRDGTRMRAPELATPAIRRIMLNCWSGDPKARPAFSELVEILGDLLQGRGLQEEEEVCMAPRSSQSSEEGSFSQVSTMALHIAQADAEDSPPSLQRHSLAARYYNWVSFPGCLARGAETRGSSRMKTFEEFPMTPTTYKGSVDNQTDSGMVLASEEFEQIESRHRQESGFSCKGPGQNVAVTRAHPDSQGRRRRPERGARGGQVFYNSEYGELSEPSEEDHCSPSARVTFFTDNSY
Chain of Proto-oncogene tyrosine-protein kinase Src (Homo sapiens) (P12931 2-536 limits assumed): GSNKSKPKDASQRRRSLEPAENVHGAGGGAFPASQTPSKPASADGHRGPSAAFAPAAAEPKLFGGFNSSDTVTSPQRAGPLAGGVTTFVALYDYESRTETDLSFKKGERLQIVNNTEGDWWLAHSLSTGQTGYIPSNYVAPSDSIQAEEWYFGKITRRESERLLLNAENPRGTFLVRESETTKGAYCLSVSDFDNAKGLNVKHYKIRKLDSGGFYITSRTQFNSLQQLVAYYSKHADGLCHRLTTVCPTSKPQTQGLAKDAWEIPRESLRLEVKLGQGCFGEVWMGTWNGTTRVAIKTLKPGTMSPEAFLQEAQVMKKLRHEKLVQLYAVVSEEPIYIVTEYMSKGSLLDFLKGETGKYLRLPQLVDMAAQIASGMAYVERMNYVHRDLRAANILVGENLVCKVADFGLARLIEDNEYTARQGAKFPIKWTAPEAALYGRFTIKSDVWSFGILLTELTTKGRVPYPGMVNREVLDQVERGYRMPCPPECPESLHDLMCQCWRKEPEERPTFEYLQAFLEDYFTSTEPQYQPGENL

| inhibition [1] | inhibition [2] | inhibition [3] | inhibition [4] | inhibition [5] | inhibition [6] | inhibition [7] | inhibition [8] | inhibition [9] | inhibition [10] | inhibition [11] | inhibition [15] | SMILES | EC50 [12] [µM] | EC50 [13] [µM] | EC50 [14] [µM] |
| --- | --- | --- | --- | --- | --- | --- | --- | --- | --- | --- | --- | --- | --- | --- | --- |
| inactive | inactive | inactive | inactive | inactive | inactive | – | – | – | – | – | – | Cc1ccc(-n2cnc3cc(Nc4nnc(C)c5ccccc45)ccc32)cc1 | – | – | – |
| inactive | Active | inactive | inactive | inactive | Active | inactive | inactive | inactive | inactive | inactive | – | Fc1ccc(-c2n[nH]cc2-c2ccncc2)cc1Cl | – | – | – |
| – | – | – | – | – | – | – | – | – | – | – | – | COc1ccc(C(=O)Nc2cc(-c3ccccc3)[nH]n2)cc1 | 15 | 0.142 | 0.07 |
| – | – | – | – | – | – | – | – | – | – | – | inactive | Cc1ccc(-c2cc(NC(=O)c3ccc(F)cc3)[nH]n2)cc1 | – | – | – |
